The subject of one data set is MGC-803. Description: Antiproliferative activity against human MGC803 cells after 72 hrs by MTT assay. The data set is classed as functional, cell-based. Conditions: MGC-803, 72 h. The gist of the method:
(§1)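 Cells kept in high-glucose DMEM with L-glutamine, 10% FBS, penicillin/streptomycin, at 37 °C and 5% CO2. Seeded in 96-well plates and preincubated 48 h. Compounds added at preset concentrations (6 wells each; erlotinib as positive reference) for 72 h. MTT in PBS (2.5 mg/mL) added for 4 h, formazan dissolved in DMSO, A570 read. IC50 is the concentration leaving 50% of cells surviving. Mean ± SD of three independent experiments in triplicate.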

Another data set deals with HeLa. Description: Antiproliferative activity against human HeLa cells after 72 hrs by MTT assay. It is filed as functional, cell-based. The gist of the method: as §1
A general note: Tetrazolium assays rely on reduction of a dye to a coloured formazan, in cell work by metabolically active cells.

Data set [1] can be described thus: Cytotoxicity against human 293T cells after 72 hrs by MTT assay. The data set is classed as cell-based. Conditions: HEK-293T cells.
For the next data set, the system named is MCF7. Put plainly: Antiproliferative activity against human MCF7 cells after 72 hrs by MTT assay. It is filed as functional, cell-based. Conditions: MCF7, 72 h. The method in brief:
as §1

The next data set concerns HepG2. Put plainly: Antiproliferative activity against human HepG2 cells after 72 hrs by MTT assay. It is filed as functional, cell-based. Particulars: HepG2, 72 h. The method in brief:
as §1

≈ marks a conversion by molar mass, not a printed value.

The IC50 is the midpoint of a concentration-inhibition curve. Lower therefore signals greater potency in that assay. The CC50 is the concentration giving 50% cytotoxicity. A higher CC50 goes with lower toxicity to the cells. Regarding `Cc1ccc(C(=O)O/N=C(/Cn2cc([N+](=O)[O-])nc2C)c2ccc(Br)cc2)cc1`, the half-maximal inhibitory concentration (IC50) was 0.81 µg/mL (≈ 1.77 µM) in the data set on MGC-803, 0.96 µg/mL (≈ 2.1 µM) in the data set on HeLa, 1.54 µg/mL (≈ 3.37 µM) in the data set on MCF7 and 0.96 µg/mL (≈ 2.1 µM) in the data set on HepG2. The midpoint of cytotoxicity in data set [1], the CC50 at 72 h, lay at 270 µg/mL (≈ 590 µM).
For the compound `COc1ccccc1C(=O)O/N=C(/Cn1cc([N+](=O)[O-])nc1C)c1ccc(Br)cc1`, the IC50 in the data set with MGC-803 is 3.53 µg/mL (≈ 7.46 µM); in the data set with HeLa, more than 20 µg/mL; in the data set on MCF7 it was 3.13 µg/mL (≈ 6.61 µM); in the data set with HepG2, more than 20 µg/mL. Besides, in data set [1], it took 500 µg/mL (≈ 1060 µM) to reach half-maximal cytotoxicity (CC50 at 72 h).
With `O=c1[nH]cc(F)c(=O)[nH]1` [FLUOROURACIL], the IC50 in the data set on MGC-803 worked out at 1.8 µg/mL (≈ 13.8 µM); in the data set on HeLa it was 3.82 µg/mL (≈ 29.4 µM); in the data set with MCF7 it was 2.19 µg/mL (≈ 16.8 µM); in the data set with HepG2, 2.24 µg/mL (≈ 17.2 µM).
For the compound `Cc1nc([N+](=O)[O-])cn1C/C(=N/OC(=O)c1ccc(F)cc1)c1ccc(Br)cc1`, the half-inhibitory concentration (IC50) with MGC-803 was 1.24 µg/mL (≈ 2.69 µM); in the data set on HeLa, 7.24 µg/mL (≈ 15.7 µM); with MCF7 it was 2.12 µg/mL (≈ 4.6 µM); in the data set on HepG2 it was 1.22 µg/mL (≈ 2.65 µM). Besides, the CC50 at 72 h in data set [1] was 23000 µg/mL (≈ 49900 µM).
The like results for `Cc1nc([N+](=O)[O-])cn1C/C(=N/OC(=O)c1ccccc1)c1ccc(Br)cc1` were, in that order, 3.66 µg/mL (≈ 8.26 µM), more than 20 µg/mL, more than 20 µg/mL, 14 µg/mL (≈ 31.5 µM) and 32000 µg/mL (≈ 72200 µM).
The like results for `Cc1nc([N+](=O)[O-])cn1C/C(=N/OC(=O)c1cccc(Br)c1)c1ccc(Br)cc1` were, in that order, 0.04 µg/mL (≈ 0.0766 µM), 2.57 µg/mL (≈ 4.92 µM), 1.37 µg/mL (≈ 2.62 µM), 0.86 µg/mL (≈ 1.65 µM) and 180 µg/mL (≈ 345 µM).
Consider `Cc1cccc(C(=O)O/N=C(/Cn2cc([N+](=O)[O-])nc2C)c2ccc(Br)cc2)c1`, for which the IC50 in the data set with MGC-803 stood at 3.25 µg/mL (≈ 7.11 µM); in the data set on HeLa, 12.3 µg/mL (≈ 27 µM); in the data set with MCF7, 2.82 µg/mL (≈ 6.17 µM); with HepG2, 10.7 µg/mL (≈ 23.3 µM). In addition, in data set [1], the CC50 at 72 h came to 1300 µg/mL (≈ 2840 µM).
The like results for `Cc1nc([N+](=O)[O-])cn1C/C(=N/OC(=O)c1ccccc1[N+](=O)[O-])c1ccc(Br)cc1` were, in that order, 2.54 µg/mL (≈ 5.2 µM), 11.3 µg/mL (≈ 23.2 µM), 7.13 µg/mL (≈ 14.6 µM), 6.59 µg/mL (≈ 13.5 µM) and 230 µg/mL (≈ 471 µM).
Turning to `COc1ccc(C(=O)O/N=C(/Cn2cc([N+](=O)[O-])nc2C)c2ccc(Br)cc2)cc1`, the IC50 in the data set on MGC-803 was determined as 0.34 µg/mL (≈ 0.718 µM); in the data set with HeLa it was 6.54 µg/mL (≈ 13.8 µM); in the data set on MCF7, 3.15 µg/mL (≈ 6.66 µM); in the data set with HepG2, 1.25 µg/mL (≈ 2.64 µM). The compound also returned a CC50 at 72 h in data set [1] of 1600 µg/mL (≈ 3380 µM).
The like results for `Cc1nc([N+](=O)[O-])cn1C/C(=N/OC(=O)c1ccncc1)c1ccc(Br)cc1` were, in that order, 0.02 µg/mL (≈ 0.045 µM), 1.63 µg/mL (≈ 3.67 µM), 0.87 µg/mL (≈ 1.96 µM), 0.81 µg/mL (≈ 1.82 µM) and 80 µg/mL (≈ 180 µM).
Take `Cc1nc([N+](=O)[O-])cn1C/C(=N\O)c1ccc(Br)cc1`: the IC50 was more than 20 µg/mL in the data set with MGC-803, more than 20 µg/mL in the data set with HeLa, more than 20 µg/mL in the data set on MCF7 and 17.4 µg/mL (≈ 51.3 µM) in the data set with HepG2.
For the compound `COc1ccc(C(=O)O/N=C(/Cn2cc([N+](=O)[O-])nc2C)c2ccc(Br)cc2)cn1`, the IC50 in the data set with MGC-803 is 0.03 µg/mL (≈ 0.0633 µM); in the data set on HeLa, 2.35 µg/mL (≈ 4.95 µM); in the data set with MCF7 it was 0.89 µg/mL (≈ 1.88 µM); with HepG2, 0.92 µg/mL (≈ 1.94 µM). The same compound yielded a CC50 at 72 h in data set [1] of 980 µg/mL (≈ 2070 µM).

The record behind these values is ChEMBL document CHEMBL4177653, “Identification of nitroimidazole-oxime derivatives targeting the polo-box domain of polo-like kinase 1” (Bioorg Med Chem, 2017).
